FXIa inh 1536: inhibitors of human coagulation factor XIa. purified FXIa, Boc-Glu-Ala-Arg-AMC fluorogenic substrate. hit rate 0.14% among 220,000. P03951. inhibition, % at 5 µM. AID 798;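 active = inhibition of at least 40%; inactive = inhibition below 40%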;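 note: fluorescence of freed AMC excited at 355 nm; 0% = enzyme without compound and 100% = no enzyme blank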
Target sequence (P03951 19-387 limits assumed): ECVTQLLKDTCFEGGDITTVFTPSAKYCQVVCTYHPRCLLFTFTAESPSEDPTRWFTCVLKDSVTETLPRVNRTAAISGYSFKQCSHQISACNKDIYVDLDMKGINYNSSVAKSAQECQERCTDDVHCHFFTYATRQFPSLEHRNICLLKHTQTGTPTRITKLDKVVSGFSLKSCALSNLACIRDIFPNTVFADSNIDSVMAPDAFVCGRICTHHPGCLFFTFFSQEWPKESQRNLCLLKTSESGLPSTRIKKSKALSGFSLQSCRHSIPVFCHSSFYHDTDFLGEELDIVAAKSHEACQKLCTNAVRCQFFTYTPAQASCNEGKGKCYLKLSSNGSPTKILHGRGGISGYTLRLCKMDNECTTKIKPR
Target sequence (P03951 388-625 limits assumed): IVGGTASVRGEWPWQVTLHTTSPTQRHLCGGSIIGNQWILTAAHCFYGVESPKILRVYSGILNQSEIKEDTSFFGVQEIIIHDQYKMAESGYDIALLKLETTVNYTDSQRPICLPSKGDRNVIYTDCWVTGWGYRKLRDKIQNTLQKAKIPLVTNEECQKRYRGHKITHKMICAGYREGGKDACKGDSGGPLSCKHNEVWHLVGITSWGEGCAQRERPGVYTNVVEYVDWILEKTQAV
m-calpain inh: calpain II (pig) inhibition | purified calpain II, fluorogenic peptide substrate, 30 min | inhibition, % at 16 µM | hit rate 0.37% among 220,000;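 active = inhibition above about 50%, limit read from the data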
hK5 inh: inhibitors of human kallikrein 5 | Q9Y337 | recombinant hK5, fluorogenic AMC substrate cleavage | inhibition, % at 5 µM | hit rate 0.59% among 210,000;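 active = inhibition of 40% or more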;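 note: 0% = enzyme controls without compound and 100% = no-enzyme blanks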
thrombin 1536: blocks human thrombin protease activity | hit rate 0.26% among 220,000 | AID 1046 | alpha-thrombin, Boc-VPR-AMC fluorogenic substrate cleavage | inhibition, % at 5 µM | P00734;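 active = inhibition at or above 40%; inactive = inhibition below 40%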;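 note: 0% = enzyme with no compound and 100% = wells without enzyme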
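signal = AMC fluorescence, 355/460 nm | material = human alpha-thrombin enzyme | control set = enzyme without compound as high, wells lacking enzyme as low | times = reaction at room temperature | read-out basis = percent inhibition scaled between no-compound controls and no-enzyme blanks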
FXIIa inh: inhibitors of human coagulation factor XIIa. purified FXIIa, Boc-QGR-AMC fluorogenic substrate, 2 h. inhibition, % at 5 µM. hit rate 0.3% among 220,000; in the data active = inhibition above about 40%;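 note: 0% = enzyme with no compound and 100% = blank without enzyme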
The depositor's hits bear a star; i = inactive; / = no result shown. A selection: hits, their analogues and other compounds. The true share with any hit is near 1.4%.

SMILES | FXIa inh 1536 | m-calpain inh | hK5 inh | thrombin 1536 | FXIIa inh
COc1ccc(-c2[nH]nc3c2C(c2ccoc2)C(C#N)=C(N)O3)cc1 (configuration not stated) | 10.4 | -19.5 | -6.2 | 2.2 | 15.3
Cc1cc(NC(=O)COc2ccccc2C)no1 | -1.3 | -30.6 | 1.6 | -5.9 | 12.0
C/C(=N\NC(=S)NC1CCCCC1)c1cccc(Br)c1 | -7.8 | 19.0 | 21.0 | 51.4* | -5.7
COc1ccc(NC(=O)Cc2ccccc2F)cn1 | 23.2 | 11.0 | 15.1 | 49.8* | 13.1
O=C(c1ccc(COc2ccccc2Br)o1)N1CCN(c2ccccn2)CC1 | 8.2 | 21.7 | 49.8* | 12.5 | 16.5
Cc1[nH]c2ccccc2c1CCN(Cc1cccnc1)C(=S)Nc1cccc(F)c1 | -1.4 | 60.7* | -1.6 | -4.7 | 10.8
CCOC(=O)c1cnc(-n2nc(C)cc2C)nc1Nc1ccc(OC)cc1 | -4.6 | 53.8* | -10.2 | 15.6 | 1.3
COCCNC(=O)CC(NS(=O)(=O)c1ccc(C)cc1)c1ccco1 (configuration not stated) | 0.4 | 13.8 | 46.4* | 10.1 | 51.6*
COc1ccc(S(=O)(=O)N2CCC(NC(=O)OCc3c(Cl)cccc3Cl)CC2)cc1 | -11.5 | 65.0* | -11.8 | 11.3 | 4.8
O=S(=O)(c1ccc(S(=O)(=O)N2CCCC2)cc1)N1CCCCCC1 | 19.4 | 20.8 | -14.3 | -6.6 | 44.4*
CCN(CC)C(=O)c1sc(NC(=O)c2ccc(OC)c([N+](=O)[O-])c2)c(C#N)c1C | -3.7 | 23.0 | 4.6 | 2.4 | 7.5
CC(C)Cc1cc(C(=O)NCc2cccnc2)no1 | 5.4 | -40.5 | -15.3 | -2.0 | 15.7
CCOc1ncccc1C(=O)OCC(=O)Nc1ccc(C(N)=O)cc1 | 14.2 | 14.8 | 41.5* | 3.5 | 44.8*
C=C(C)CN=c1scc(C)n1/N=C/c1ccco1 | 4.2 | 7.4 | 43.0* | 8.9 | 9.8
COC(=O)c1c(C)oc(C)c(C(=O)OC)c1=O | 11.1 | 7.6 | 73.8* | 17.1 | 20.9
CCOC(=O)COc1cc(N2C(=O)CSCC2=O)c(Cl)cc1Cl | -9.3 | 17.7 | -1.5 | -4.0 | -2.1
CCOC(=O)CSc1nc2c(sc(=S)n2Cc2ccco2)c(=O)n1-c1ccccc1 | 2.1 | -50.2 | -4.1 | 3.1 | 12.5
CN1CCS/C1=C\C=C1/SC(=S)N(CC(=O)O)C1=O | 8.2 | 63.6* | 0.9 | / | 11.2
Cc1nnc(SCc2nnc(-c3ccccc3Br)o2)n1-c1ccccc1 | -6.8 | -54.6 | -20.7 | 40.9* | 1.2
C[N+]1(C2CCC3CCC2C3O)CCCC1 (configuration not stated) | 7.1 | 23.0 | -7.6 | -6.5 | 4.4
Cc1sc2ncnc(OCC(=O)NC(C)C)c2c1C | 0.4 | 8.4 | -3.6 | 5.0 | 12.9
Cc1ccc2nc(NC(=O)C3CCN(S(=O)(=O)c4cccc5nsnc45)CC3)sc2c1 | 16.1 | 3.9 | 31.8 | 20.5 | 9.9
Cc1ccc(NC(=O)NN(C)c2c(Cl)c(Cl)nn2C)cc1 | 7.2 | 45.3 | 11.2 | -2.2 | 8.0
CCOC(=O)c1cnn(-c2ncnc3sc4c(c23)CCC4)c1N | 14.0 | 4.8 | 34.3 | 49.5* | 22.3
Cc1ccc2nc(SCC(=O)Nc3cccc(S(N)(=O)=O)c3)[nH]c2c1 | 2.0 | -0.1 | 92.9* | 0.9 | 9.0
SMILES | FXIa inh 1536 | m-calpain inh | hK5 inh | thrombin 1536 | FXIIa inh
COc1ccc(OC)c(NC(=O)COC(=O)CSc2ccc(Cl)cc2)c1 | 11.6 | 90.3* | -3.2 | 2.6 | 14.2
Cn1cccc1C(=O)Nc1nc(-c2ccccn2)cs1 | 46.8* | -5.3 | -5.7 | 10.1 | -8.8
Nc1ccc(S(=O)(=O)N2CCCC2)cc1 | 6.0 | 7.4 | -5.2 | -1.8 | 15.0
CC(C)c1ccc(NC(=O)CCCN2C(=S)NC(C)(C)CC2C)cc1 (configuration not stated) | 0.5 | 13.1 | 3.7 | -0.9 | 9.9
C/C(CC(=O)NC1CCCC1)=N\NC(=O)Cc1cccs1 | -8.6 | 14.5 | -2.5 | -4.7 | -9.5
COc1ccccc1C(=O)C1Nc2ccccc2-c2nnc(SC)nc2O1 (configuration not stated) | 9.1 | -9.8 | -22.7 | 2.4 | 19.1
Cc1oc(C)c(C(=O)O)c1C(=O)O | -7.0 | 7.5 | -9.3 | -4.2 | 2.1
O=C1CN(Cc2ccccc2)C(=NCc2ccco2)S1 | 5.7 | 0.4 | 32.9 | 12.7 | 44.0*
CC(Sc1nnc2ccccn12)C(=O)Nc1ccc(Cl)cn1 (configuration not stated) | 0.8 | 0.6 | -7.8 | -6.4 | 16.9
Cc1ccc(/C=N/NC(=O)c2ccoc2C)s1 | -5.8 | 15.5 | -7.7 | -5.9 | 6.1
C=CCOC(=O)C(C#N)c1nc2ccccc2nc1N1CCN(Cc2ccccc2)CC1 (configuration not stated) | 3.0 | -8.2 | 45.6* | 6.3 | -8.2
CCOc1ccc(OCC)c(NC(=O)CCS(=O)(=O)c2ccc(Br)s2)c1 | -5.2 | 2.3 | -4.0 | 43.3* | 5.0
O=C(Nc1ccc(Cl)cc1)NC1CCCC1Cc1ccco1 (configuration not stated) | 1.5 | 39.9 | -5.7 | -2.0 | 14.4
O=C1OC(Nc2ccccn2)c2ccccc21 (configuration not stated) | 3.5 | -19.5 | 3.3 | 3.7 | 17.7
Cc1cccc(NC(=O)NCc2ccc3[nH]c(C)cc3c2)c1 | 0.0 | 97.2* | 2.7 | -3.6 | 12.8
Cc1cc(C)cc(NC(=O)c2ccc(Cn3nc(C)c(Cl)c3C)o2)c1 | 4.4 | 39.8 | 120.4* | 21.2 | 30.6
Cc1ccccc1OCc1nc2ccccc2c(=O)n1/N=C/c1c[nH]c2ccccc12 | 2.5 | -16.9 | -15.0 | -5.2 | 11.9
COC(=O)c1ccccc1NC(=O)CN(C)S(=O)(=O)c1ccc(OC)c(C)c1 | -4.0 | -11.2 | 118.7* | 2.4 | 4.0
Cc1cc2sc3ccccc3c(=O)c2c(C)c1O | -2.4 | -37.4 | -4.5 | -11.9 | 8.3
CCc1nnc(NC(=O)CCC(=O)N2CCCC2)s1 | -8.1 | 14.5 | 54.2* | 42.2* | 28.0
COc1ccc(NC(=O)Cc2ccc(Cl)cc2Cl)cn1 | -1.6 | 5.0 | 0.1 | -4.1 | /
O=C(Nc1ccc(Cl)cc1)NC1CCCCC1Cc1ccco1 (configuration not stated) | 5.5 | 52.9* | 5.4 | -1.9 | 2.5
CN1CCN(c2ccc(CNS(=O)(=O)Cc3ccc(Cl)cc3)cc2)CC1 | 32.5 | 11.5 | 17.7 | 31.2 | 61.0*
COc1ccc2nc3cccc(OC)c3nc2c1 | 0.2 | 21.8 | 4.8 | -3.2 | 2.8
COc1ccc(NC(=O)CN2CCN(C(=O)c3ccco3)CC2)c(OC)c1 | -2.2 | -12.0 | 4.9 | 2.3 | 4.5
Cc1ccc(C(C#N)c2ccc3c(C(F)(F)F)cc(C(F)(F)F)nc3n2)cc1 (configuration not stated) | -5.9 | 55.4* | -14.3 | -3.3 | -0.8

Assay outcomes deposited in PubChem BioAssay by several laboratories.
